Compound activity as filed in PubChem BioAssay.
A selection: hits, their analogues and other compounds. The true share with any hit is near 1.9%.
HDAC3 inh: blocks human histone deacetylase 3; O15379; recombinant HDAC3, fluorogenic peptide/trypsin coupled, fluorescence; inhibition, % at 8.3 µM; 320,000 compounds, 0.15% hits; AID 2718; in the data active = inhibition above about 26%, passing the limit was not always enough; inconclusive = no clear call, values can overlap the other calls
Target sequence (O15379 whole entry, looked up): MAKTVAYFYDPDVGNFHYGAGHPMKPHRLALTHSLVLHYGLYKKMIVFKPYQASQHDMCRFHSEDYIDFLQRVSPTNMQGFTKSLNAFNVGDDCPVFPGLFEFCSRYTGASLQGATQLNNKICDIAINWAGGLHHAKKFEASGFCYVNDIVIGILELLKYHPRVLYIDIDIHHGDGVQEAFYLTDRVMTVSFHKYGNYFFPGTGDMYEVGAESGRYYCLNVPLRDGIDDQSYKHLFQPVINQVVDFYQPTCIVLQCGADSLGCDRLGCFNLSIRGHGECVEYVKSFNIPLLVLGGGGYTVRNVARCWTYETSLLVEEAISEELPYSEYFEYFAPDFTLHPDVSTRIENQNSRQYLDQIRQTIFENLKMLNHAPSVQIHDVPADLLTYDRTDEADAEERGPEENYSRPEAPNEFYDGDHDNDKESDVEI
Runt-CBFb FRET: Runt domain-CBFb interaction inhibition; Q01196+Q13951; 220,000 compounds, 0.46% hits; inhibition, % at 20 µM; Cerulean-Runt/Venus-CBFb FRET ratio 530/480, 1 h; AID 1496;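 active = inhibition over about 50% at 20 µM in the single-dose screen, limit read from the data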;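 also: 0% = DMSO wells and 100% = excess unlabeled CBFb competitor control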
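Measured by: fluorescence energy transfer, 422 nm excitation, 530/480 nm emission; Assay system: Cerulean-Runt domain; Medium: Tris pH 7.5 buffer with BSA; Measure: loss of energy transfer signal; Controls: 5 µM unlabeled CBFb as full-inhibition high control; Incubation: protein complex preformed 1 h, compound exposure 1 h, room temperature, dark.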
LANA-H2A inh: blocks KSHV LANA binding to histone H2A/H2B; 320,000 compounds, 0.6% hits; inhibition, % (concentration not given with the values); cell-free LANA-H2A/H2B peptide, fluorescence polarization; AID 2629; Q9QR71; in the data active = inhibition mostly above about 10%, no sharp cut-off; inactive = mostly below about 6.7%
Runt-SMMHC FRET: Runt domain-CBFb-SMMHC interaction inhibition | Q01196+Q13951 | Cerulean-Runt/Venus-CBFb-SMMHC FRET ratio 530/480, 1 h | inhibition, % at 20 µM | 220,000 compounds, 0.74% hits | AID 1434;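 active = mean inhibition across duplicate retests at 20 µM reaching about 50%, limit read from the data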;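 also: 0% = DMSO wells and 100% = wells with excess untagged CBFb-SMMHC; inhibitors lower the FRET ratio by blocking Runt binding to CBFb-SMMHC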
RanGTP-Impb inh: disruptors of Ran-importin-beta complex formation – biochemical, FRET, CFP-Ran, YFP-importin-beta, homogeneous, primary screen. cell-free CFP-Ran/YFP-importin-beta FRET ratio. AID 2216. inhibition, % (no concentration beside the values). 300,000 compounds, 1.1% hits;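 active = more than half of the replicate wells show a fall in the fluorescence ratio signal beyond about 16%, limit read from the data, passing the limit was not always enough; inconclusive = exactly half of the replicate wells pass the set limit; inactive = fewer than half of replicates pass the limit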;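 also: 0% = DMSO wells and 100% = Ran loaded with GDP instead of GTP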
CaV13 FRET inh: Disruptors of the CACNA1D IQ motif to Ca2+-dependent inactivation inhibitor domain association, primary screening, Förster resonance energy transfer in intact living …; HEK cells, CFP/YFP FRET ICDI-IQ, plate reader, 10 min; percent FRET-ratio fall versus neutral wells; inhibition, % at 12.3 µM; 340,000 compounds, 0.098% hits;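 active = mean replicate inhibition of at least 30% and at least 1% of replicates passing that level; inconclusive = only one of the two criteria is met; inactive = neither criterion is met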;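 also: 0% = median of the neutral control wells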
An asterisk follows results filed as active; ? = inconclusive; . = no result shown; + = active, no number; ! = a repeat was not active.

SMILES	HDAC3 inh	Runt-CBFb FRET	LANA-H2A inh	Runt-SMMHC FRET	RanGTP-Impb inh	CaV13 FRET inh
CCN(CC)CCNc1c2c(c(C#N)c3nc4ccccc4n13)CCCC2	-8.6	29.6	5.4	61.1*	?	-7.4
COc1ccc(CNC(=O)c2c(N)n(CCCN3CCOCC3)c3nc4ccccc4nc23)cc1	-7.8	17.9	-4.6	80.9*	96.7*	.
CCc1noc(C)c1C(=O)N1CCCC(C(=O)c2ccc(OC)c(F)c2)C1 (stereo not given)	-10.1	2.2	14.2*	-1.8	-1.0	-5.4
CC(N=C(NC#N)Nc1ccncc1)C(C)(C)C (stereo not given)	7.1	-0.6	48.0*!	-2.9	0.2	-4.5
Cc1c(OCC(=O)NCCCN2CCOCC2)ccc2c3c(c(=O)oc12)CCC3	-5.7	.	-1.0	.	-0.3	-13.8
O=C(O)CSCCC(=O)Nc1ccc(F)cc1	4.5	-0.9	27.8*	1.0	-1.8	-8.9
CCCc1cc(=O)oc2c3c(c(Cl)cc12)OCN(CCCO)C3	-162.3	.	8.0	.	62.2*	.
CCOC(=O)c1ccc(S(=O)(=O)N2CCN(CC(=O)NC(=O)NC(C)(C)C)CC2)cc1	2.5	-0.4	0.3	-2.6	2.8	-5.7
NNc1ccc(Cl)c(C(=O)O)c1	-2.8	-0.6	63.1*	-0.5	4.7	-3.4
COc1ccc(C(=O)N/N=C\c2coc3ccc(Cl)cc3c2=O)cc1	.	.	3.9	.	-3.4	-8.5
N#Cc1c(N)nc2c3c(sc(=N)c2c1N)NC(=O)CC3c1c(F)cccc1Cl (stereo not given)	-7.8	8.5	-6.2	8.7	84.8*	-3.8
O=C(O)C1CCCN1S(=O)(=O)c1cccc(S(=O)(=O)N2CCCC2C(=O)O)c1 (stereo not given)	-2.9	.	1.6	.	3.1	-6.3
Cc1ccc(-c2cn3nc(C)c(C)nc3n2)cc1	-11.5	12.6	2.0	62.6	-0.5	15.2
O=C(COc1ccc([N+](=O)[O-])cc1)Nc1ccc(N2CCN(C(=O)c3ccco3)CC2)cc1	-0.3	.	28.4*	.	3.1	-3.6
Cc1ccnc(NS(=O)(=O)Cc2ccccc2)c1	-9.5	.	7.4	-3.9	0.5	-4.0
CSCCC(NC(C)=O)C(=O)Oc1ccc2c3c(c(=O)oc2c1)CCCC3 (stereo not given)	.	37.9	8.0	82.4*	.	-4.5
CCOc1ccc(NC(=O)COn2nnc3ccc(S(=O)(=O)N4CCOCC4)cc32)cc1	2.8	-3.3	2.6	1.8	?	-3.9
CCc1ccc(CN(C)C(=O)C2CCC(=O)N(CCc3ccc(OC)cc3)C2)nc1 (stereo not given)	-5.7	.	28.8*	.	0.7	-7.2
Cc1cc(NC(=O)NCc2ccccc2)c(=O)n(Cc2ccccc2F)c1	-2.8	.	3.1	.	-0.8	-4.3
c1ccc2c(c1)OCC(c1nnc3n1-c1ccccc1SC3)O2 (stereo not given)	1.8	-1.5	17.4*	2.9	-0.4	.
OCCc1c[nH]c2cc(F)ccc12	-1.8	.	-3.2	.	-1.6	-4.8
CCc1ccc(C(C)NC(=O)c2ccncc2)cc1 (stereo not given)	0.0	.	23.3*	.	5.2	-4.7
COc1ccc2c(c1)c(=O)oc1cc3occ(C(C)(C)C)c3cc12	-7.2	1.1	12.1*	1.4	1.9	-5.7
COc1ccc(CN2CC(=O)N(c3cccc(Cl)c3)C2=S)cc1OC	-0.9	.	-6.7	.	0.5	-17.5
COc1ccc(/C=C2\C(=O)NCC(=O)N2Cc2ccccc2)cc1	6.1	1.2	2.5	2.6	-0.5	.
SMILES	HDAC3 inh	Runt-CBFb FRET	LANA-H2A inh	Runt-SMMHC FRET	RanGTP-Impb inh	CaV13 FRET inh
CCOC(=O)c1cc2c(=O)n3cccc(C)c3nc2n(CC2CCCO2)c1=NC(C)=O (stereo not given)	-124.2	.	2.9	.	21.6*	-9.6
COc1ccccc1[C@@H]1C(c2cccc(Cl)c2)=NN(c2ccccc2)[C@H]1C(=O)N1CCOC1=O	-5.6	31.8	-1.9	72.6*	26.7*	.
COc1ccc2oc(=O)c(C(=O)NCc3ccccc3)cc2c1	-2.9	.	-2.5	.	-2.3	-3.0
Cc1ccc(S(=O)(=O)N(C)CC(=O)N2CCOCC2)cc1	-11.2	2.4	1.0	-2.0	2.3	-4.0
Nc1ccccc1C(=O)NCc1ccccc1	-14.4	-4.5	-0.3	1.3	3.4	-7.1
CCN(CC(=O)Nc1ccc(OC)cc1)C(=O)CSCc1c(C)noc1C	-2.3	.	3.7	.	.	-2.1
CC(=O)c1sc(N/N=C\c2ccccc2O)nc1C	6.1	.	-1.1	.	37.9*	-3.9
Cc1ccc(S(=O)(=O)N2CCN(C(=O)C3CCN(C(=O)c4ccc(F)cc4)CC3)CC2)c(C)c1	-0.8	.	21.9*	.	5.4	-6.4
CC(=O)Nc1cccc(C2=CC(c3ccco3)n3ncnc3N2)c1 (stereo not given)	4.9	-99.7	29.7*	87.1	-133.2	.
COc1ccc(-n2c(C)nc3cc(C(=O)N4CCOCC4)ccc32)cc1	3.2	0.8	3.2	0.2	-12.0	-0.1
NNc1ncnc2c1cnn2-c1ccccc1	6.0	3.2	26.3*	-6.8	-1.8	.
Cc1ccccc1CS(=O)(=O)c1nnc([C@H](Cc2ccccc2)NC(=O)OC(C)(C)C)o1	45.7*	-0.5	-1.3	-5.4	-1.7	-6.4
CCN(CC)Cc1nc2c(c(=O)[nH]1)C1(CCCCC1)Cc1ccccc1-2	2.9	-1.7	0.6	33.3	29.8*	-8.9
COCc1nnc(NC(=O)CCN2C(=O)c3ccccc3C2=O)s1	4.3	-0.5	16.0*	-0.7	3.6	-3.8
CCCC1Cc2nc(N3CCCCC3)c(C#N)cc2CO1 (stereo not given)	-16.3	-3.0	1.3	-7.9	-0.1	-6.5
O=C(N/N=C/c1ccc2c(c1)OCO2)c1cccc2ccccc12	7.3	.	-11.1	.	-2.7	-3.3
O=C(CSc1nnc(C2CC2)n1-c1ccccc1)N1CCNC1=O	2.9	.	47.2*	.	.	-6.5
CCN(CCCc1ccccc1)CCCc1ccccc1	.	-1.7	38.0*	1.1	2.8	-8.2
Cc1ccc(CNC(=O)CCS(=O)(=O)c2cccc3nonc23)cc1	-0.2	2.5	4.0	1.4	1.0	-4.8
O=C(O)Cc1c(C(=O)O)[nH]c2ccc(C(=O)O)cc12	.	1.8	-5.5	1.0	3.9	-5.3
O=C(CSc1nnc(-c2ccncc2)n1-c1ccccc1Cl)Nc1ccc(C(=O)O)cc1	-10.5	-0.4	47.7*	-1.3	-0.5	-5.2
O=C(Nc1ccc(NC(=O)c2ccco2)c(Cl)c1)c1ccccc1	-4.0	-0.8	21.4*	-1.4	4.7	4.4
CCn1c2ccccc2c2cc(NC(=O)c3cccc([N+](=O)[O-])c3)ccc21	-1.9	.	79.2*	.	6.4	4.0
CC(C)NC(=O)c1ccc(NC(=O)CC2SC(N3CCCC3)=NC2=O)cc1 (stereo not given)	-6.2	.	+	.	.	-19.3
